The source made the active and inactive calls.
Assays:
[1] = tested on: Severe acute respiratory syndrome-related coronavirus; test: Inhibition of SARS coronavirus nsP13 helicase activity expressed in Escherichia coli Rosetta assessed inhibition of DNA unwinding activity at 10 uM by FRET assay
Procedure, shortened: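 FRET dsDNA-unwinding assay using fluorescein/TAMRA-labelled duplex. When nsP13 unwinds the duplex, fluorescein emission is unquenched. Compound was added to the unwinding reaction at 10 µM, and fluorescence was read at 535 nm.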

[2] = tested on: Hepacivirus hominis; test: Inhibition of HCV NS3 helicase overexpressed in Escherichia coli BL21(DE3) assessed as inhibition of DNA unwinding activity at 10 uM by FRET assay
[3] = tested on: Hepacivirus hominis; test: Inhibition of HCV NS3 helicase ATP hydrolysis activity overexpressed in Escherichia coli BL21(DE3) assessed as inhibition of inorganic phosphate release by AM/MG-based colometric analysis in the presence of M13 ssDNA

Measured: inhibition

C[C@H]1[C@H](C)CC[C@]2(C(=O)O)CC[C@]3(C)C(=CC[C@@H]4[C@@]5(C)CC[C@H](O)C(C)(C)[C@@H]5CC[C@]43C)[C@H]12
inactive: all assays above

CC(C)=CCC[C@](C)(O[C@@H]1O[C@H](CO[C@@H]2O[C@H](CO)[C@@H](O)[C@H](O)[C@H]2O)[C@@H](O)[C@H](O)[C@H]1O)[C@H]1CC[C@]2(C)[C@@H]1[C@H](O)C[C@@H]1[C@@]3(C)CC[C@H](O[C@@H]4O[C@H](CO)[C@@H](O)[C@H](O)[C@H]4O)C(C)(C)[C@@H]3CC[C@]12C
inactive: all assays above

CC1(C)CC[C@]2(C(=O)O)CC=C3[C@]4(C)CC[C@H]5C(C)(C)[C@@H](O)CC[C@]5(C)[C@H]4CC[C@@]3(C)[C@@H]2C1
inactive: all assays above

O=c1c(-c2ccc(O)cc2)coc2cc(O[C@@H]3O[C@H](CO)[C@@H](O)[C@H](O)[C@H]3O)ccc12
inactive: all assays above

CC[C@H](CC[C@@H](C)[C@H]1CC[C@H]2[C@@H]3CC=C4C[C@@H](O[C@@H]5O[C@H](CO)[C@@H](O)[C@H](O)[C@H]5O)CC[C@]4(C)[C@H]3CC[C@]12C)C(C)C
inactive: all assays above

C[C@H]1[C@@H](O)CC[C@@H]2[C@]1(C)CC[C@H]1[C@@]2(C)CC[C@@]2(C)[C@@H]3CC(C)(C)CC[C@]3(C)CC[C@]12C
inactive: all assays above

O=C(O)[C@H]1O[C@@H](Oc2cc3oc(-c4ccc(O)cc4)cc(=O)c3c(O)c2O)[C@H](O)[C@@H](O)[C@@H]1O
inactive: all assays above

C=C(C)C(C)CC[C@@H](C)[C@H]1CC[C@@]2(C)[C@@H]3CC[C@H]4C(C)(C)C(=O)CC[C@]4(C)C3=CC[C@]12C (some centres not stated)
inactive: all assays above

CC(C)=CCc1c(O)c(CC=C(C)C)c2oc3c(O)cccc3c(=O)c2c1O
inactive: all assays above

COc1ccc([C@@H]2CC(=O)c3c(O)cc(O)cc3O2)cc1O[C@@H]1O[C@H](CO[C@@H]2O[C@@H](C)[C@H](O)[C@@H](O)[C@H]2O)[C@@H](O)[C@H](O)[C@H]1O
inactive: all assays above

COc1ccc(-c2oc3c(CC=C(C)C)c(O[C@@H]4O[C@H](CO)[C@@H](O)[C@H](O)[C@H]4O)cc(O)c3c(=O)c2O[C@@H]2O[C@@H](C)[C@H](O)[C@@H](O)[C@H]2O)cc1
inactive: all assays above

O=c1cc(-c2ccccc2)oc2cc(O)c(O)c(O)c12
inactive: all assays above

C=C1CC[C@@H]2[C@H]([C@H]3[C@H]1CC[C@]3(C)O)C2(C)C
inactive: all assays above

O=c1c(O)c(-c2ccccc2)oc2cc(O)cc(O)c12
inactive: all assays above

Reference: ChEMBL document CHEMBL2057104, “Identification of myricetin and scutellarein as novel chemical inhibitors of the SARS coronavirus helicase, nsP13” (Bioorg Med Chem Lett, 2012)
